Shown are actives, neighbours in structure and some others; about 4.6% of the full set was active somewhere.
TAAR1 ag – human TAAR1 agonism. CHO RD-HGA16 TAAR1, Fluo-8 calcium fluorescence; vehicle wells 0%, saturating PEA agonist 100%. activation, % at 3 µM. actives 0.99% (n = 360,000);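 active = activation above the mean activation of all test compounds in the run plus 3 SD, cut at about 38% in these data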
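Test system: RD-HGA16 (CHO) cells co-expressing Gα16 and hTAAR1 | Doses: Single dose, 3 µM | Schedule: 17-24 h seeding, 75 min 37 °C dye, 30 min RT | Evaluation: % activation from peak over basal fluorescence ratio, DMSO-to-PEA scaled | Technique: Kinetic Fluo-8 calcium fluorescence | Benchmarks: Low control DMSO, high control PEA (EC100)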
TAAR1 antagonist – human TAAR1 antagonism; inhibition, % at 3 µM; CHO RD-HGA16 TAAR1, Fluo-8 calcium fluorescence, antagonist; actives 1.5% (n = 360,000); AID 624466; Q96RJ0;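 active = inhibition above a per-plate cutoff, the mean inhibition of test compounds on that plate plus 3 SD, cut at about 49% in these data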
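Test system: hTAAR1-expressing CHO RD-HGA16 cells, Gα16-coupled; Probe or stimulus: EC80 β-phenethylamine stimulus; Compound dosing: single nominal final test compound concentration of 3 µM; Timing: 140 s kinetic read after compound, 140 s after agonist; Signal: Fluo-8 calcium-sensitive fluorescence; Measure: % inhibition of agonist calcium response; Controls: DMSO and EC80 PEA controls.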
CHO parental Ca – signal in parental CHO cells, OX1R antagonist counter-screen; parental CHO-K1, ATP-induced calcium, Fluo-8 fluorescence; inhibition, % at 5.6 µM; actives 0.63% (n = 330,000);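 active = inhibition above that plate's mean sample inhibition plus 3 SD, cut at about 26% in these data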
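material = parental CHO cells | also added = ATP as calcium-mobilizing challenge | dosing = single point at 5.6 µM | detection = intracellular calcium via Fluo-8 no-wash fluorescent dye | read-out = % inhibition | benchmarks = low control ATP plus DMSO, high control DMSO only | repeats = one well per compound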
OX1R antag-1 – antagonists of human orexin 1 receptor | inhibition, % at 5 µM | AID 434989 | actives 0.43% (n = 330,000) | O43613 | CHO/OX1R cells, Fluo-8 calcium fluorescence, orexin A;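 active = inhibition above its plate's threshold, mean inhibition of all tested compounds on the plate plus 3 SD, cut at about 37% in these data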
OX1R antag-2 – antagonists of human orexin 1 receptor (OX1R) | OX1R-expressing cells, FRET antagonist read-out | inhibition, % at 6.6 µM | AID 485270 | actives 1.8% (n = 330,000) | O43613; in the data active = inhibition mostly above about 38%, no sharp cut-off; inactive = mostly below about 40%
GPR7 antag – human neuropeptides B/W receptor 1 antagonism; GPR7-expressing cells, fluorescence antagonist assay; actives 1.1% (n = 290,000); inhibition, % at 4.4 µM; P48145; in the data active = inhibition above about 16%, passing the limit was not always enough;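 note: cells stimulated with the agonist NPW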
Target sequence (P48145 whole entry, looked up): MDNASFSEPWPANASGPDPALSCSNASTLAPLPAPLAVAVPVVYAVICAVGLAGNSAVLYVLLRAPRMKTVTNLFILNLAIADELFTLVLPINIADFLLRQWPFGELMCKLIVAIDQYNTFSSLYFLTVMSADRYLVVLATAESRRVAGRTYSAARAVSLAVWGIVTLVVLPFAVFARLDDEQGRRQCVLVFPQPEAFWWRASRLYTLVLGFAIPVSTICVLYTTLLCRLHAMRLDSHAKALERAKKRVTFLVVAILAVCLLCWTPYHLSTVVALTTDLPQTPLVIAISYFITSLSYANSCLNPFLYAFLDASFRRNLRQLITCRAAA
Each line names hits and unclear results; the compound was inactive in the other large screens.

COc1ccc(C(C)NC(=S)NCc2ccc(F)cc2)cc1 (configuration not stated)	none
CCCC(c1nnnn1Cc1ccc(F)cc1)N1CCN(C2CCCCC2)CC1 (configuration not stated)	GPR7 antag 33
Cc1csc2c(N3CCN(C(=O)c4ccc(C(C)(C)C)cc4)CC3)ncnc12	CHO parental Ca 37
CC(=O)c1sc(N/N=C\c2ccccc2O)nc1C	TAAR1 ag 42, OX1R antag-2 51
COC(=O)C1=C(C)N(Cc2cccc(C(F)(F)F)c2)C(=NCc2ccc(C(F)(F)F)cc2)NC1c1ccc(F)cc1 (configuration not stated)	none (no result: CHO parental Ca, OX1R antag-1, OX1R antag-2, GPR7 antag)
C=CCN1C(=O)c2n[nH]c(COC)c2C1c1ccc(C)cc1 (configuration not stated)	none (no result: CHO parental Ca, OX1R antag-1, OX1R antag-2, GPR7 antag)
CCCN(CC(=O)Nc1ccccc1OC)C(=O)Cc1ccc2c(c1)CCC2	OX1R antag-2 48 (no result: TAAR1 ag, TAAR1 antagonist, GPR7 antag)
CCN(CC)C(=O)COc1ccc(-c2nnc(Nc3ccc(OC)c(C(=O)NC)c3)c3ccccc23)cc1	GPR7 antag 19
CCOc1ccc(NC(=O)CN(C)C(=O)c2cc(-c3ccco3)nc3ccccc23)cc1OCC	TAAR1 antagonist 52 (no result: CHO parental Ca, OX1R antag-1, OX1R antag-2, GPR7 antag)
N#Cc1ccc(S(=O)(=O)N2CCCc3nc(-c4ccc(Br)cc4)ccc32)cc1	none (no result: CHO parental Ca, OX1R antag-1, OX1R antag-2, GPR7 antag)
CC(C)NC(=O)C1Cc2c(-c3ccc4c(c3)OCO4)ccnc2O1 (configuration not stated)	none (no result: CHO parental Ca, OX1R antag-1, OX1R antag-2, GPR7 antag)
CCc1cc2c(COC(=O)CCNS(=O)(=O)c3cccc(C(F)(F)F)c3)cc(=O)oc2cc1O	TAAR1 antagonist 53.4 (no result: GPR7 antag)
CCCCCCCCN1C(=O)[C@H](CC(=O)NCCCC)C[C@@]2(C(=O)OC)CC(C)(C)CC=C12	none (no result: CHO parental Ca, OX1R antag-1, OX1R antag-2, GPR7 antag)
COc1ccc(-c2sc3ccc(OC)cc3c2C#CCCO)cc1	none (no result: TAAR1 ag, TAAR1 antagonist)
COc1ccc(Cl)cc1NC(=O)CSc1nnc(Cc2ccc(C)cc2)c(=O)[nH]1	OX1R antag-2 50 (no result: GPR7 antag)
Cc1[nH]c2ccccc2c1CC(=O)Nc1ccc(Nc2cccnc2)c(-c2cc(C(F)(F)F)cc(C(F)(F)F)c2)c1	none (no result: CHO parental Ca, OX1R antag-1, OX1R antag-2, GPR7 antag)
CCN(CC)CCNC(=O)c1ccc(NC(=O)c2cccc(S(=O)(=O)N3c4ccccc4CC3C)c2)cc1 (configuration not stated)	none
Cc1cccc(OC2CCN(Cc3nc(CC4CC4)no3)CC2)c1	GPR7 antag 20
COc1ccc(Cl)c2sc(NC(=O)C3=COCCO3)nc12	none (no result: GPR7 antag)
O=C1C2CC=C(Cl)CC2C(=O)N1CCCCCCN1C(=O)C2CC=C(Cl)CC2C1=O (configuration not stated)	TAAR1 ag 40.6
CC(=O)OCCCNc1cc(Sc2ccc(Cl)cc2)c2nonc2c1[N+](=O)[O-]	none
CNC(=O)c1cc(S(=O)(=O)NCc2ccncc2)ccc1OC	none
COc1ccccc1NS(=O)(=O)c1cccc(C(=O)N/N=C/c2ccc([N+](=O)[O-])o2)c1	none (no result: CHO parental Ca, OX1R antag-1, OX1R antag-2, GPR7 antag)
O=C(c1ccc(N2C(=O)c3ccccc3C2=O)cc1)N1CCN(S(=O)(=O)c2ccccc2F)CC1	none (no result: CHO parental Ca, OX1R antag-1, OX1R antag-2, GPR7 antag)
COc1ccccc1Nc1ccc([N+](=O)[O-])cc1N	none
CN(C)CCCN1CC(=O)N2CCc3ccc(Br)cc3C2CC1=O (configuration not stated)	none (no result: CHO parental Ca, OX1R antag-1, OX1R antag-2, GPR7 antag)
CCCC(c1nnnn1C(C)(C)CC)N1CCN(C2CCCC2)CC1 (configuration not stated)	GPR7 antag 18
Nc1nc2c(C(=O)N3CCCC3)nnn2c2ccccc12	none (no result: CHO parental Ca, OX1R antag-1, OX1R antag-2, GPR7 antag)
C[C@H](CO)N1C[C@H](C)[C@@H](CN(C)Cc2ccc3c(c2)OCO3)Oc2cc(Br)ccc2S1(=O)=O	TAAR1 antagonist 50 (no result: CHO parental Ca, OX1R antag-1, OX1R antag-2, GPR7 antag)
Cc1ccc(C(=O)Nc2ccc(Oc3cccc(C(F)(F)F)c3)nc2)cc1	TAAR1 ag 40
COc1ccc(OC)c(N(CC(=O)NC2CC3CCC2C3)S(=O)(=O)c2ccccc2)c1 (configuration not stated)	OX1R antag-2 46.3
Cc1nc2ccc3[nH]snc3c2n1	OX1R antag-2 51.9
Cn1c2c(c3ccccc31)CCN(CCCCN1CCN(c3ccccc3)CC1)C2=O	none (no result: CHO parental Ca, OX1R antag-1, OX1R antag-2, GPR7 antag)
CC(C)Oc1cc(F)ccc1-c1cc(C(=O)Nc2cccc(C(F)(F)F)c2)[nH]n1	TAAR1 antagonist 55 (no result: CHO parental Ca, OX1R antag-1, OX1R antag-2, GPR7 antag)
O=C(Nc1ccc2c(c1)CCC2)C1CCN(c2c3c(nc4ncnn24)CCC3)CC1	none
O=C(C(=O)N1CCC(CNC(=O)C2COc3ccccc3O2)CC1)c1cc2ccccc2o1 (configuration not stated)	none (no result: CHO parental Ca, OX1R antag-1, OX1R antag-2, GPR7 antag)
CCC(c1nnnn1Cc1cccs1)N1CCN(C2CCCC2)CC1 (configuration not stated)	GPR7 antag 20
CCCCc1c(-c2ccccc2OC)ncn1Cc1ccc(C(C)(C)C)cc1	none (no result: CHO parental Ca, OX1R antag-1, OX1R antag-2, GPR7 antag)
CC(=O)N1CCOc2ccc(S(=O)(=O)NCCc3cccc(C)c3)cc21	TAAR1 ag 46.7
O=C(O)CSc1c2ccccc2cc2ccccc12	OX1R antag-2 53.8
Cc1c(/C=N/NC(=O)c2ccc(O)cc2)c2ccccn2c1C(=O)c1ccc(F)cc1	GPR7 antag 20
CC(=O)c1cccc(NS(=O)(=O)c2ccc(N/C=C\C(=O)c3ccc(C)cc3)cc2)c1	CHO parental Ca 47, OX1R antag-1 49

Assay outcomes from PubChem.
